Measurements: publication PMC11785078 (bioRxiv, 2025)

Tests used:
cell culture = details: ref [14] Iwasaki et al., 2014; cited from earlier work
[1] = test system: MDA-MB-231 triple-negative breast cancer (TNBC) cells; assay: MTT cytotoxicity assay, MDA-MB-231; type: cell-based, human; details: 72 h, 5% FBS
How it was run: (§1)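 Cells plated at 5×10^3/well and attached overnight. Growth media were DMEM:F-12 (1:1) with 10% FBS for MDA-MB-231 and RPMI 1640 with 10% FBS for MCF-7. Test compound or DMSO vehicle applied for 72 h with 5% FBS. MTT added at 0.5 mg/mL final for 3 h at 37°C, 5% CO2, and formazan dissolved in DMSO. A570 read in three wells per condition and normalized to DMSO + 5% FBS. Mean ± SE of three experiments; one-way ANOVA with Bonferroni.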

[2] = test system: MCF-7 estrogen receptor positive breast cancer cells; assay: MTT cytotoxicity assay, MCF-7; type: cell-based, human; details: 72 h, 5% FBS
How it was run: as §1

[3] = molecular target: T1, Sigma 2 receptor (Transmembrane Protein 97 (TMEM97)) (Rattus norvegicus, UniProt Q5U3Y7); assay: PDSP radioligand competition-binding assay, sigma 2; details: 10 μM (primary criterion)
T1 sequence (Q5U3Y7 1-176): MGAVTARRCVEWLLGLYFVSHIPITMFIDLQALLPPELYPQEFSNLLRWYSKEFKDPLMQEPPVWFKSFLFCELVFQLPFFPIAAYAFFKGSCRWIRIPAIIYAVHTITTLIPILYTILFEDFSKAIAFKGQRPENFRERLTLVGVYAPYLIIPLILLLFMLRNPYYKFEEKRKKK

mice = assay: Open field locomotor behavior; type: in vivo, male C57Bl/6J mice; details: ICV 20 μg, 10-minute open field, vs vehicle, unpaired t-test P>0.05
How it was run: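 Male C57Bl/6J mice, 8–10 weeks old, fitted under isoflurane with a right lateral ventricle ICV cannula and allowed one week of recovery. After 1 h habituation in a dim room with 60 dB white noise, mice received 20 µg test compound in 0.5 µL 50% DMSO/50% aCSF over 2 min, or vehicle alone. Open field test began 5 min later; total distance travelled was scored blind. Cannula placement was checked at necropsy.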

[4] = printed "15 M", mean of three experiments

For maedamide, the “antitumor cytotoxicity” value (cell culture) is given as “only linear depsipeptide that exhibits antitumor cytotoxicity in cell culture”.
With veraguamide C the “effect on viability / toxicity in TNBC cells (words)” value [1] was “selectively reduce viability”, the “effect on viability / toxicity in TNBC cells (words)” value ([1]; listed as veraguamide C) was “similar, albeit minor, levels of toxicity” and the “cytotoxicity, TNBC cells (MDA-MB-231)” value [1, 4] was 53%. For the same substance, the “effect on viability / toxicity in MCF-7 (ER positive) cells” value ([2]; listed as veraguamide C) was “mild toxicity”, the “cytotoxicity, MCF7 cells” value [2, 4] was 65% and the “Primary: Percent Inhibition of Binding” value [3] was 65%. For the same substance, the “effect on locomotor behavior” value (mice) was “no effect of veraguamide C on total distance traveled compared to vehicle”.
